Hits are enriched below; roughly 3.5% of the tested compounds scored in any of these assays.
MrgX1 allo act – allosterically activates human MrgX1 receptor signaling; Q96LB2; MrgX1-HEK293, Fluo-4 calcium flux, FDSS; hits give high values; B-score at 10 µM; 0.63% of 310,000 active;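 active = plate-corrected calcium response at least 3 library SD above typical, normal starting fluorescence, not activating the receptor alone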;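 also: compound read alongside a low EC10 to EC30 dose of BAM8-22 agonist; peak minus trough fluorescence over baseline measured at the second addition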
Target sequence (Q96LB2 whole entry, looked up): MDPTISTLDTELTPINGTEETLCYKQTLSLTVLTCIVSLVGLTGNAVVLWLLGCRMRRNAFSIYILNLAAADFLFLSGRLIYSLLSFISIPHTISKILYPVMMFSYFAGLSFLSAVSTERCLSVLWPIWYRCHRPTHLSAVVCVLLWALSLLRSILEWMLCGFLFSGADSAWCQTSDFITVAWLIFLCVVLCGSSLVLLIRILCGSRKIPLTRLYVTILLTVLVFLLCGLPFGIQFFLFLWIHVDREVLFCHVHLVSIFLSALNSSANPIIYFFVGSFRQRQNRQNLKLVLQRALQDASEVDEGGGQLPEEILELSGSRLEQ
RGS4 act – RGS4 potentiation or activation; B-score at 10 µM; HEK293 M3R/inducible RGS4, carbachol calcium flux Fluo4; hits give low values; 0.92% of 310,000 active;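 active = B-score of the integrated calcium signal more than 4 SD below the library mean, with starting fluorescence not abnormally high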;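 also: negative B-score means reduced calcium response which marks RGS4 activation or potentiation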
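test system = M3R-expressing HEK293 line, RGS4 induced by doxycycline | probe or stimulus = carbachol at ECmax as muscarinic agonist stimulus | timing = dye loading 30 min 37 °C, buffer rest 30 min RT | signal = calcium dye Fluo4 fluorescence | evaluation = B score from integrated fluorescence ratio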
RGS4 inh – inhibitors of human RGS4; P49798; HEK293 M3R/RGS4 inducible, Fluo-4 calcium flux; hits give high values; triggered by carbachol at its EC20; B-score at 10 µM; AID 463165; 0.45% of 310,000 active;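 active = B-score, a plate-corrected calcium signal, over three deviations above library mean, with baseline fluorescence within five deviations of library mean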;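 also: RGS4 expression induced by doxycycline in cells with stable M3 receptor; B-score is computed from the integrated fluorescence ratio over baseline after carbachol; higher B-score means a larger calcium signal and so more RGS4 inhibition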
Target sequence (P49798 whole entry, looked up): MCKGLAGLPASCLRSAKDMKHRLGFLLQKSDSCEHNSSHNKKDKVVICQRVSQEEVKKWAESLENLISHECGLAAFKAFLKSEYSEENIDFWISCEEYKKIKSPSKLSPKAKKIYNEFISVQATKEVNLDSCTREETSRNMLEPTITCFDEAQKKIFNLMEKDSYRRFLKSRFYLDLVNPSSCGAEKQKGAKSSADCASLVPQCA
MrgX1 ag – human MrgX1 receptor agonism, primary screen; MrgX1-HEK293 cells, Fluo-4 calcium fluorescence, agonist mode; hits give high values; B-score at 10 µM; 0.44% of 310,000 active; AID 588627;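 active = calcium response B-score plate-corrected fluorescence ratio at least 3 library SD, with starting fluorescence B-score inside 5 SD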
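Assay system: MrgX1-expressing HEK293 cells / Amount: fifteen thousand cells per well / Doses: test compound in the initial addition of three / Timing: cells plated overnight, dye loaded 0.5 h 37 °C, 0.5 h room temperature / Technique: kinetic calcium dye fluorescence, Fluo-4 NW / Control set: positive and negative controls per plate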
MrgX1 antag – antagonists of human MrgX1 receptor; Q96LB2; MRGX1-HEK293 calcium flux, Fluo-4, BAM8-22 antagonism; hits give low values; B-score at 10 µM; 1.3% of 310,000 active; AID 588676;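 active = calcium-response B-score plate-corrected more than 3 library SD below zero, starting fluorescence within 5 deviations, no agonist response on first addition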;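 also: peak minus trough fluorescence over baseline after final BAM8-22 challenge near maximal dose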
* marks the source's active call; other numbers are inactive results; i = inactive; . = no result given.

SMILES | MrgX1 allo act | RGS4 act | RGS4 inh | MrgX1 ag | MrgX1 antag
Cc1cc(-c2ccccc2)cc(-c2ccccc2)[n+]1CCc1ccccc1 | i | -8.2* | i | i | -4.6*
COc1ccc(N2C(=O)/C(=C/c3ccc(N(C)C)o3)C(=O)NC2=S)cc1 | i | i | i | i | i
COc1ccc(-[n+]2c(-c3ccccc3)cc(-c3ccccc3)cc2-c2ccccc2)cc1 | i | i | i | i | -4.9*
Oc1ccc(-[n+]2c(-c3ccccc3)cc(-c3ccccc3)cc2-c2ccccc2)cc1 | 12* | -7.2* | i | i | -7.9*
Cc1cc([N+](=O)[O-])c(Cl)cc1NC(=O)C(C)C | i | i | i | i | i
Cc1cc(O)c2c(C)c(CC(=O)N3C[C@H]4C[C@@H](C3)c3cccc(=O)n3C4)c(=O)oc2c1 | i | i | i | i | -5.2*
CC(C)CCn1c(=O)c(C(=O)Nc2ccccc2S(N)(=O)=O)c(O)c2ccccc21 | i | i | i | i | i
CCOC(=O)C1=C(N)Oc2ccccc2C12C(=O)N(CC(=O)OC)C(CC(=O)OC)=C2C(=O)OC (stereo unspecified) | i | i | i | i | i
COc1ccc(CC(C)NCCC(c2ccccc2)c2ccccc2)cc1 (stereo unspecified) | i | -7.4* | i | i | i
COc1ccc(-n2c(/C=C/c3ccc(O)c(OC)c3)nc3ccccc3c2=O)cc1 | i | i | i | i | i
O=c1c2ccccc2nc(CN2CCOCC2)n1-c1ccccc1F | i | i | i | i | i
Cc1cc(Oc2ccc(C(F)(F)F)cc2[N+](=O)[O-])c2c3c(c(=O)oc2c1)CCCC3 | i | -7.4* | i | i | i
CC[N+](CC)(CC)CCCOC(=O)C(O)(c1ccccc1)C1CCCCC1 (stereo unspecified) | i | -8.2* | i | i | i
CC(C)c1ccc(NC(=O)CSc2nnc(OC(=O)N(C)C)n2C2CC2)cc1 | i | i | i | i | i
CCN(CC)c1ccc(/C=C2\C(=O)NC(=S)N(c3ccc(OC)cc3OC)C2=O)o1 | i | -7.2* | i | i | i
CN(C)C1(CNC(=O)c2cc(S(=O)(=O)N3CCOCC3)c(Cl)cc2Cl)CCCCC1 | i | i | i | i | i
CCN(CC(=O)Nc1ccc(C#N)c(Cl)c1)CC(=O)NC(C)(C)C | i | i | i | i | i
Cc1cccc(CN2CCCC(C(=O)c3ccc4c(c3)OCO4)C2)n1 (stereo unspecified) | i | i | i | i | i
O=C(c1ccc(Cl)cc1)C1CCCN(Cc2cccc3cccnc23)C1 (stereo unspecified) | i | -7.1* | i | i | i
COc1ccc(-c2nn(CCC#N)cc2C(=O)NCc2ccccc2)cc1 | i | i | i | i | i
COc1ccc(-c2nn(CCC#N)cc2C(=O)Nc2ccccc2)cc1OC | i | i | i | i | i
CCN(CC)S(=O)(=O)c1ccc(NN=C(C#N)C#N)cc1 | i | i | i | i | -7.4*
CCCCN1C(=N)C(CC)(CC)C(=O)NC1=O | i | i | i | i | i
Cc1cc(C)c(C2=NOC(O)(C(F)(F)F)C2)c(=O)[nH]1 (stereo unspecified) | i | i | i | i | i
C[N+](C)(N)CCOC(=O)C(O)(c1ccccc1)C1CCCCC1 (stereo unspecified) | i | -8.2* | i | i | i
SMILES | MrgX1 allo act | RGS4 act | RGS4 inh | MrgX1 ag | MrgX1 antag
O=C1NC(=O)N(Cc2ccccc2)C(=O)/C1=C/c1cnn(-c2ccccc2)c1 | i | i | i | i | -5.5*
O=C1CC(c2cccnc2)=NN1c1ccc(Cl)cc1Cl | i | i | i | i | i
O=C(CN1CCCCC1)NCC(=O)Nc1ccc(Br)cc1C(=O)c1ccccc1 | i | i | i | i | i
c1csc(CN2CCNCC2)c1 | i | i | i | i | i
N#CC(C#N)=Cc1ccc(N2CCOCC2)cc1 | i | i | i | i | i
O=[N+]([O-])c1ccc(N2CCCC2)c2ccncc12 | i | i | i | i | -5.1*
O=C1NC(=O)C(=Cc2ccc(N3CCOCC3)o2)C(=O)N1 | i | -7.6* | i | i | i
CCCCc1nc(N2CCNCC2)c(C#N)c2c1CSC(C)(C)C2 | i | i | i | i | i
CCCC[N+]12CCC(CC1)C(=C(c1ccccc1)c1ccccc1)C2 | i | -8.6* | i | i | i
O=C(O)c1cc[c]([Hg][Cl])cc1 | 13* | . | . | i | i
O=[N+]([O-])c1ccc(-[n+]2c(-c3ccccc3)cc(-c3ccccc3)cc2-c2ccccc2)cc1 | 8.4* | i | i | i | i
CCOc1cc(/C=C2\C(=O)NC(=O)N(C)C2=O)cc([N+](=O)[O-])c1O | i | i | i | i | i
C=CCN1C(=O)NC(=O)/C(=C/c2cc3c4c(c2)CCCN4CCC3)C1=O | i | i | i | i | i
O=C1OC(c2ccc([N+](=O)[O-])cc2)=N/C1=C/N1CC2CC(C1)c1cccc(=O)n1C2 (stereo unspecified) | i | i | i | 57* | i
O=C(CN1CCOCC1)c1ccc2cc[nH]c2c1 | i | i | i | i | i
O=C1NC(=O)N(c2ccccc2)C(=O)/C1=C/c1coc2ccc(O)cc2c1=O | i | i | i | 27* | i
Clc1ccc(C[n+]2c(-c3ccccc3)cc(-c3ccccc3)cc2-c2ccccc2)cc1 | i | -8.1* | i | i | -6.9*
CCCCC/C(=N\O)c1c[nH]c2ccccc12 | i | i | i | i | -6.6*
CCOc1cccc(N2C(=O)/C(=C/c3ccco3)C(=O)NC2=S)c1 | i | i | i | i | i
N#CC(C#N)=Cc1cccnc1 | i | i | i | i | -4.6*
COC(=O)C1=C(c2ccc(S(C)(=O)=O)cc2)C[C@@H]2CC[C@H]1N2C(=O)NCCO | i | i | i | i | i
Cn1c(O)c(C=NC2CCCCCC2)c(=O)[nH]c1=S | i | i | i | i | -6.4*
CC[n+]1c(/C=C/N(C)c2ccccc2)sc2ccc(Cl)cc21 | i | -9.5* | i | i | i
CN1CCN(Cc2cc(C(C)(C)C)c(O)c(C(C)(C)C)c2)CC1 | i | i | i | i | -5.2*
Cc1cc(OC(=O)N(C)C)nc(SCc2c(Cl)cccc2Cl)n1 | i | i | i | i | i
